10 compounds from ChEMBL document CHEMBL1140685, “Synthesis and antitrichinellosis activity of some bis(benzimidazol-2-yl)amines” (2007) can be followed below.

Holding throughout (type): functional
For assay [1], the system named is Trichinella spiralis. The assay is described as follows: Antitrichinellosis activity against Trichinella spiralis larvae at 50 ug/ml after 24 hrs by Campbell's method. In outline:
(§1)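 Encapsulated T. spiralis larvae were held at 150 per 1 ml physiological solution with compound dissolved in DMSO–water. Incubation was at 37 °C in a humid thermostatted chamber. Larval vitality was scored by stereomicroscope at 24 and 48 h after treatment.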

Assay [2] deals with Trichinella spiralis. The assay is described as follows: Antitrichinellosis activity against Trichinella spiralis larvae at 100 ug/ml after 24 hrs by Campbell's method. Put shortly: as §1
For assay [3], the system named is Trichinella spiralis. The assay is described as follows: Antitrichinellosis activity against Trichinella spiralis larvae at 200 ug/ml after 24 hrs by Campbell's method. Put shortly: as §1
Assay [4] deals with Trichinella spiralis. The assay is described as follows: Antitrichinellosis activity against Trichinella spiralis larvae at 50 ug/ml after 48 hrs by Campbell's method. In outline: as §1
Assay [5] relates to Trichinella spiralis. The assay can be described thus: Antitrichinellosis activity against Trichinella spiralis larvae at 100 ug/ml after 48 hrs by Campbell's method. Put shortly:
as §1

Assay [6] concerns Trichinella spiralis. The assay can be described thus: Antitrichinellosis activity against Trichinella spiralis larvae at 200 ug/ml after 48 hrs by Campbell's method. In outline: as §1
Assay [7] deals with Trichinella spiralis. The assay is described as follows: Antitrichinellosis activity against Trichinella spiralis intestinal phase larvae in mouse at 50 mg/kg, po after 3 days. Put shortly:
(§2)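 White immature mice each infected with 150 Trichinella larvae, five mice per group. Oral dosing by thin metallic probe into the oesophagus as DMSO solution, once daily for 3 days starting on day 3 after infection. Controls were untreated mice and mice given albendazole at 100 mg/kg. Read-out was microscopic examination of small-intestine contents after autopsy for larvae.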

For assay [8], the system named is Trichinella spiralis. The assay is described as follows: Antitrichinellosis activity against Trichinella spiralis intestinal phase larvae in mouse at 100 mg/kg, po after 3 days. Put shortly: as §2

For the compound `CCCn1c(Nc2nc3ccccc3[nH]2)nc2ccccc21`, the Efficacy worked out at 12% with Trichinella spiralis [1]; 17.6% with Trichinella spiralis [2]; 67.7% in the assay on Trichinella spiralis [3]; 20% in the assay with Trichinella spiralis [4]; 34.5% in the assay on Trichinella spiralis [5]; 78% in the assay with Trichinella spiralis [6].
As for `CCCn1c(Nc2nc3ccccc3n2CCC)nc2ccccc21`, the Efficacy in the assay with Trichinella spiralis [1] is on record as 45.9%; with Trichinella spiralis [2], 81.2%; in the assay with Trichinella spiralis [3], 100%; in the assay on Trichinella spiralis [7], 100%; with Trichinella spiralis [8] it was 100%; with Trichinella spiralis [4], 58.6%. For the same compound, the Efficacy came out at 95.3% with Trichinella spiralis [5] and 100% in the assay on Trichinella spiralis [6].
On to `CCCn1c(Nc2nc3ccccc3n2C)nc2ccccc21`, for which the Efficacy was found to be 33.3% with Trichinella spiralis [1]; 73.8% with Trichinella spiralis [2]; 80% in the assay on Trichinella spiralis [3]; 43.4% in the assay on Trichinella spiralis [4]; 80% with Trichinella spiralis [5]; 88.4% with Trichinella spiralis [6].
With `CCCSc1ccc2[nH]c(NC(=O)OC)nc2c1` [ALBENDAZOLE], the Efficacy in the assay with Trichinella spiralis [1] is given as 10.6%; in the assay on Trichinella spiralis [2], 10.7%; in the assay with Trichinella spiralis [3], 13.3%; with Trichinella spiralis [8], 100%; with Trichinella spiralis [4] it was 14.8%; with Trichinella spiralis [5] it was 15.1%. The compound further had an Efficacy in the assay on Trichinella spiralis [6] of 17.4%.
As for `CCCn1c(Nc2nc3ccccc3n2CC)nc2ccccc21`, the Efficacy with Trichinella spiralis [1] turned out to be 42%; with Trichinella spiralis [2], 84%; in the assay with Trichinella spiralis [3] it was 96%; in the assay with Trichinella spiralis [7], 100%; with Trichinella spiralis [8], 100%; in the assay with Trichinella spiralis [4], 46%. For the same compound, the Efficacy with Trichinella spiralis [5] is on record as 92.1%; in the assay with Trichinella spiralis [6] it was 100%.
`CCn1c(Nc2nc3ccccc3n2C)nc2ccccc21`: the Efficacy with Trichinella spiralis [1] turned out to be 35.3%; in the assay with Trichinella spiralis [2] it was 65.7%; in the assay on Trichinella spiralis [3], 76.3%; in the assay with Trichinella spiralis [4], 65.3%; with Trichinella spiralis [5] it was 73%; in the assay with Trichinella spiralis [6], 84%.
For `CCn1c(Nc2nc3ccccc3n2CC)nc2ccccc21`, the Efficacy is on record as 45.8% with Trichinella spiralis [1]; 92% with Trichinella spiralis [2]; 94% in the assay on Trichinella spiralis [3]; 100% in the assay on Trichinella spiralis [7]; 100% in the assay with Trichinella spiralis [8]; 66.3% with Trichinella spiralis [4]. For the same compound, the figures for the Efficacy with Trichinella spiralis [5] and in the assay on Trichinella spiralis [6] were 97.5% and 98%, respectively.
For the compound `Cn1c(Nc2nc3ccccc3n2C)nc2ccccc21`, the Efficacy in the assay on Trichinella spiralis [1] was 8.8%; in the assay with Trichinella spiralis [2], 17.3%; in the assay on Trichinella spiralis [3], 45.7%; in the assay with Trichinella spiralis [4], 14%; in the assay with Trichinella spiralis [5], 18.3%; with Trichinella spiralis [6], 67.9%.
In the case of `CCn1c(Nc2nc3ccccc3[nH]2)nc2ccccc21`, the Efficacy in the assay with Trichinella spiralis [1] was 15.7%; in the assay on Trichinella spiralis [2], 20%; in the assay on Trichinella spiralis [3] it was 38.2%; with Trichinella spiralis [4], 25.3%; with Trichinella spiralis [5], 38.6%; in the assay on Trichinella spiralis [6], 65%.
On to `Cn1c(Nc2nc3ccccc3[nH]2)nc2ccccc21`, for which the Efficacy came to 9.1% with Trichinella spiralis [1]; 13.5% with Trichinella spiralis [2]; 30.2% in the assay on Trichinella spiralis [3]; 17.2% in the assay with Trichinella spiralis [4]; 28.3% in the assay with Trichinella spiralis [5]; 58.3% in the assay on Trichinella spiralis [6].
